What all share (format): functional
Test [1] has as its system HeLa. The test can be described thus: Cytostatic activity against HeLa cells. The conditions noted are these: Homo sapiens, read-out: ED50 (the source's name). In a few lines: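 HeLa cells at 10⁵ cells/mL in minimal Eagle's medium with 10% fetal calf serum, left 2–3 h at 37 °C in Leighton tubes to attach. Compound added as suspension in sterile saline with 0.05% Tween 80, 10% of final volume. Incubated 72 h at 37 °C. Growth from cell protein by Oyama–Eagle colorimetry; ED50 in μg/mL. 6-Mercaptopurine positive control.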

For test [2], the system named is Mus musculus. The test can be described thus: Percent increase in median survival time of treated mice compared with controls at 50 mg/kg. In short, it runs like this: (§1)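 Ehrlich carcinoma ascites in female ICR Swiss mice (19–22 g), about 5 × 10⁵ cells ip, per NCI protocols 1100/1200. From 24 h after implant, nine daily ip doses in saline with 0.05% Tween 80 (0.4 mL). Groups of 7 treated and 30 controls; 5-fluorouracil 20 (mg/kg)/injection as positive control. T/C × 100 taken from median survival time against controls; evaluation on day 30.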

Test [3] relates to Mus musculus. Put plainly: Number of cures on day 30 in mice bearing ECA tumor at 12.5 mg/kg. In a few lines: (§2)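 Ehrlich ascites carcinoma, about 5 × 10⁵ cells ip from a 7-day donor, in female ICR Swiss mice of 19–22 g. Nine ip doses at 24-h intervals from 24 h post-implant, in saline with 0.05% Tween 80, 0.4 mL. Groups of 7 treated, 30 controls; NCI protocols 1100/1200. Cures are survivors on day 30. 5-Fluorouracil 20 mg/kg/injection reference.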

Test [4] has as its system Mus musculus. Put plainly: Number of cures on day 30 in mice bearing ECA tumor at 50 mg/kg. In short, it runs like this: as §2
For test [5], the system named is Mus musculus. The test can be described thus: Percent increase in median survival time of treated mice compared with controls at 12.5 mg/kg. In a few lines:
as §1

Test [6] deals with Mus musculus. The test can be described thus: Percent increase in median survival time of treated mice compared with controls at 25 mg/kg. In a few lines: as §1
The subject of test [7] is Mus musculus. Put plainly: Number of survivors on day 5 to that of number(7) of mice at 12.5 mg/kg ip in mice bearing ECA tumor was determined. The conditions noted are these: route intraperitoneal. In short, it runs like this: (§3)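 Female ICR Swiss mice (19–22 g) given about 5 × 10⁵ Ehrlich ascites carcinoma cells ip from a 7-day donor tumour. Starting 24 h later, nine ip doses at 24-h intervals, suspended in 0.9% NaCl with 0.05% Tween 80, 0.4 mL per injection. Groups of 7 treated and 30 controls. Read-out is survivors on day 5 over mice started.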

The subject of test [8] is Mus musculus. Put plainly: Number of survivors on day 5 to that of number(7) of mice at 25 mg/kg ip in mice bearing ECA tumor was determined. The conditions noted are these: route intraperitoneal. In a few lines: as §3
In test [9] the test system is Mus musculus. The test can be described thus: Number of survivors on day 5 to that of number(7) of mice at 50 mg/kg ip in mice bearing ECA tumor was determined. The conditions noted are these: route intraperitoneal. In short, it runs like this:
as §3

For test [10], the system named is Mus musculus. The test can be described thus: Difference in weight on day 5 in mice bearing ECA tumor at 12.5 mg/kg. In a few lines:
(§4)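 Female ICR Swiss mice, 19–22 g, given about 5 × 10⁵ Ehrlich ascites cells ip from a 7-day donor. Starting 24 h later, nine daily ip doses suspended in 0.9% NaCl with 0.05% Tween 80, 0.4 mL. Groups of 7 treated, 30 controls, per NCI protocols 1100/1200. Value is weight difference (g) between test and control animals.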

For test [11], the system named is Mus musculus. The test can be described thus: Difference in weight on day 5 in mice bearing ECA tumor at 25 mg/kg. In a few lines:
as §4

Test [12] concerns Mus musculus. Put plainly: Difference in weight on day 5 in mice bearing ECA tumor at 50 mg/kg. In a few lines:
as §4

In test [13] the test system is Mus musculus. Put plainly: Number of cures on day 30 in mice bearing ECA tumor at 25 mg/kg. In short, it runs like this: as §2

Structures are written as SMILES. Converted amounts (≈) assume the structure as drawn.

`CCOC(=O)c1cc(CCl)[nH]n1`: in test [1], the EC50 is over 100 µg/mL.

With `NC(=O)c1cc(CCl)[nH]n1`, the EC50 in test [1] is over 100 µg/mL.

Regarding `CC(=O)OC[C@H]1O[C@@H](n2nc(CCl)cc2C(N)=O)[C@H](OC(C)=O)[C@@H]1OC(C)=O`, the EC50 in test [1] was 26 µg/mL (≈ 62.2 µM).

With `CCOC(=O)c1cc(CCl)nn1[C@@H]1O[C@H](COC(C)=O)[C@@H](OC(C)=O)[C@H]1OC(C)=O`, the EC50 in test [1] is 32 µg/mL (≈ 71.6 µM).

As for `CC(=O)OC[C@H]1O[C@@H](n2nc(C(N)=O)cc2CCl)[C@H](OC(C)=O)[C@@H]1OC(C)=O`, the EC50 in test [1] was determined as 12 µg/mL (≈ 28.7 µM).

For `CC(=O)OC[C@H]1O[C@@H](n2nc(C(N)=O)cc2CI)[C@H](OC(C)=O)[C@@H]1OC(C)=O`, the EC50 in test [1] amounted to 2 µg/mL (≈ 3.93 µM). The T/C in [2] turned out to be 100%; in test [5], 121%; in test [6], 141%. Also, the Cures is reported as 2 in [3], 1 in [4] and 4 in test [13]. The Survivors in [7], in test [8] and in [9] was 7 each time. Further, the Weight difference was 0.3 in [10], -0.25 in test [11] and -0.5 in test [12].

Regarding `CCOC(=O)c1cc(CI)nn1[C@@H]1O[C@H](COC(C)=O)[C@@H](OC(C)=O)[C@H]1OC(C)=O`, the EC50 in test [1] was 5.5 µg/mL (≈ 10.2 µM).

As for `CC(=O)OC[C@H]1O[C@@H](n2nc(CI)cc2C(N)=O)[C@H](OC(C)=O)[C@@H]1OC(C)=O`, in [1], the EC50 came out at 1.5 µg/mL (≈ 2.95 µM). For the same molecule, the T/C % in test [2] turned out to be 63%. The Cures in test [3] is on record as 2; in [13], 4. Also, the figures for the T/C in [5] and in [6] were 131% and 158%, respectively. For the same molecule, the Survivors in test [7], in [8] and in test [9] was 7 each time. Also, the Weight difference is -0.6 in test [10], -0.4 in test [11] and -0.6 in test [12].

Take `CCOC(=O)c1cc(CCl)nn1C1O[C@@H](COC(C)=O)[C@H](OC(C)=O)[C@@H](OC(C)=O)[C@@H]1OC(C)=O` (some centres not stated): in test [1], the EC50 worked out at 40 µg/mL (≈ 77.1 µM).

In the case of `CCOC(=O)c1cc(CI)[nH]n1`, in test [1], the EC50 was over 100 µg/mL.

Turning to `CC(=O)OC[C@@H]1OC(n2nc(CCl)cc2C(N)=O)[C@@H](OC(C)=O)[C@H](OC(C)=O)[C@H]1OC(C)=O` (some centres not stated), in test [1], the EC50 is 18 µg/mL (≈ 36.7 µM).

Take `NC(=O)c1cc(CI)[nH]n1`: the EC50 in [1] is over 100 µg/mL.

For `CC(=O)OC[C@H]1OC(n2nc(CCl)cc2C(N)=O)[C@H](OC(C)=O)[C@@H](OC(C)=O)[C@@H]1OC(C)=O` (some centres not stated), the EC50 in [1] stood at 12 µg/mL (≈ 24.5 µM).

For `CCOC(=O)c1cc(CCl)nn1C1O[C@H](COC(C)=O)[C@@H](OC(C)=O)[C@H](OC(C)=O)[C@H]1OC(C)=O` (some centres not stated), in test [1], the EC50 is over 100 µg/mL.

As for `CCOC(=O)c1cc(CI)nn1C1O[C@@H](COC(C)=O)[C@H](OC(C)=O)[C@@H](OC(C)=O)[C@@H]1OC(C)=O` (some centres not stated), the EC50 in [1] was 2.5 µg/mL (≈ 4.1 µM).

Take `CC(=O)OC[C@@H]1OC(n2nc(CI)cc2C(N)=O)[C@@H](OC(C)=O)[C@H](OC(C)=O)[C@H]1OC(C)=O` (some centres not stated): in test [1], the EC50 is 2 µg/mL (≈ 3.44 µM). In addition, the T/C in test [2] is 176%; in test [6], 105%. Also, the results for the Cures in [4] and in test [13] were 4 and 1, respectively. The Survivors in test [8] and in [9] was 7 in each case. The figures for the Weight difference in test [11] and in [12] were -0.1 and -0.3, respectively.

Source of the values: ChEMBL document CHEMBL1121454, “Alkylating nucleosides. 4. Synthesis and cytostatic activity of chloro- and iodomethylpyrazole nucleosides” (1980).
